HCT116 bCat-KO: beta-catenin-lacking colon tumor cell growth suppression. viability, % at 10 µM. HCT116 beta-catenin knockout viability, CellTiter-Glo, 60 h; hits give low values. actives 1.5% (n = 140,000). AID 818;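 active means viability at or under a set limit, the compound median less 4 SD, cut at about 6% in these data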;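 further: 0% = Hyamine 1622 control at 20 µM and 100% = untreated cell control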
H69AR growth 86K: growth inhibitors of human H69AR lung tumor cells. viability, % at 10 µM. H69AR lung tumor viability, ATP luminescence, 72 h; hits give low values. actives 6% (n = 85,000). AID 598;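 active means viability at or below 40%; inactive means viability above 40%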;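 further: multidrug resistant small cell line overexpressing MRP-1 efflux transporter; 100% = mean luminescence of untreated control wells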
Lung fibro prol: blocks proliferation of human lung fibroblasts; LL 47 human lung fibroblast viability, ATP luminescence; hits give low values; viability, % at 10 µM; actives 1.1% (n = 85,000); AID 719;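 active means viability at or below 50% in the single dose screen; inactive means viability above 50%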;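 further: compound exposure lasted 72 h before the ATP readout; 100% = median luminescence of untreated cell-only wells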
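Signal: luminescent ATP detection, CellTiter-Glo; assay system: LL 47 human lung fibroblasts; input: 1,150 cells/well; incubation: overnight cell rest, 72 h compound treatment at 37 °C; measure: % viability versus median cells-only luminescence; medium: IMEM growth medium with 15% fetal bovine serum; dosing: compound addition at 0.1% DMSO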
HCT116 PTEN-null: suppresses growth of cells with PTEN deletion. actives 1.2% (n = 140,000). HCT116 PTEN-null viability, CellTiter-Glo, 60 h; hits give low values. viability, % at 10 µM;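 active means viability at or below a set limit, 4 SD under the median of all tested compounds, cut at about 3.7% in these data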;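 further: PTEN knockout HCT116 line with beta catenin targeted HCT116 as companion control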
HUVEC prolif 384: inhibitors of human endothelial cell proliferation; actives 1.1% (n = 86,000); AID 648; HUVEC proliferation, CellTiter-Glo luminescence, 72 h; hits give low values; viability, % at 10 µM (by protocol);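 active means viability at or below 30%; inactive means viability above 30%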;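 further: 100% = median luminescence of DMSO-only cell control wells on each plate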
An asterisk follows results filed as active; / = no result given. The entries come from a sample that favours hits as a whole.

SMILES | HCT116 bCat-KO | H69AR growth 86K | Lung fibro prol | HCT116 PTEN-null | HUVEC prolif 384
O=C(CCCCCn1c(=S)[nH]c2cc3c(cc2c1=O)OCO3)N1CCN(C2CCCCC2)CC1 | 7.5 | 2.2* | 4.8* | 2.7* | 48.7
COc1ccc(C(CCNC(C)c2ccccc2)c2ccc(F)cc2)cc1 (configuration not stated) | 1.4* | / | / | 1.4* | /
CCN(CC)CCNC(=O)Cc1nn(CC)c(=O)c2ccccc12 | 109.7 | 108.4 | 96.8 | 104.8 | 113.2
CCn1c(SCC(=O)Nc2nc(-c3ccc(C)cc3)cs2)nnc1-c1ccccc1O | 15.3 | 29.4* | 97.2 | 19.3 | 69.6
CCOC(=O)/C(N=Nc1sc(C(=O)OC)c(C)c1C(=O)OCC)=C(\O)CCl | 91.2 | / | / | 96.8 | /
Nc1c(C(=O)Nc2ccc(S(=O)(=O)N3CCCC3)cc2)sc2nc3cc4c(cc3cc12)CCC4 | 5.8* | / | / | 1.5* | /
COC(=O)c1cccc(Cn2c(Cl)c(/C=N/NC(=O)c3ccccc3Cl)sc2=O)c1 | 89.9 | 31.5* | 97.1 | 77.7 | 79.2
Cc1nc([N+](=O)[O-])c(N2CCN(Cc3ccccc3)CC2)n1Cc1ccccc1 | 84.2 | 86.8 | 101.0 | 83.9 | 108.5
O=C(/C=C/c1cc([N+](=O)[O-])ccc1OC(F)F)Nc1cccc2ccccc12 | 77.3 | / | / | 77.6 | /
O=C1[C@@H]2[C@@H]3C[C@@H]([C@H]4ON=C(c5ccc(OCc6ccccc6)cc5)[C@@H]34)[C@@H]2C(=O)N1c1ccc2c(c1)OCO2 | 82.9 | / | / | 85.7 | /
COc1ccc(-c2coc3cc4oc(=O)c5ccccc5c4cc23)cc1F | 4.5* | / | / | 6.4 | /
CN(C)CCNC(=O)/C=N/O | 95.1 | / | / | 103.4 | /
CC(=O)Nc1sc(N/N=C\c2ccco2)nc1-c1cccs1 | 97.7 | / | / | 97.5 | /
CCn1c(COc2ccccc2Cl)nnc1SCC(=O)Nc1ncccc1C | 83.5 | / | / | 74.2 | /
CCCCn1c(SC(C)C(=O)c2ccc(OC)cc2)nc2cc(S(N)(=O)=O)ccc21 (configuration not stated) | 74.7 | 32.9* | 97.8 | 58.1 | 102.5
CCOC(=O)c1cnc(-n2nc(C)cc2C)nc1NNc1cc(-c2ccccc2)nc(C)n1 | 3.8* | / | / | 7.1 | /
O=C(Nc1ccc(Cl)cc1)Nc1nnc(-c2ccncc2)s1 | 4.3* | / | / | 2.1* | /
COc1cc(OC)cc(-c2nnc(Nc3nc4c(F)cccc4s3)o2)c1 | 55.3 | 44.2 | 71.5 | 66.1 | 66.7
C=CCn1c(CCC(=O)Nc2ccc(C)c(Cl)c2)nnc1SCC(=O)Nc1ccccc1C | 84.0 | / | / | 78.8 | /
CCOC(=O)CSC1=C(C#N)C(c2ccc(C)s2)CC(=O)N1 (configuration not stated) | 13.5 | 35.3* | 57.2 | 16.3 | 50.6
CCOc1cccc(C2c3c(oc4ccccc4c3=O)C(=O)N2c2ccccn2)c1 (configuration not stated) | 76.1 | 99.6 | 84.1 | 86.5 | 72.5
CCOc1cc(/C=C(\C#N)c2[nH]nc(N)c2C#N)ccc1O | 78.9 | 36.6* | 81.6 | 83.7 | 63.8
C=CCOc1cccc(C2c3c(oc4ccccc4c3=O)C(=O)N2c2ccccn2)c1 (configuration not stated) | 73.3 | 26.3* | 87.3 | 76.9 | 63.0
Brc1ccc(OCc2nc(-c3ccccn3)n[nH]2)cc1 | 37.9 | 52.9 | 74.5 | 44.9 | 41.4
C=CCSC(=S)NC1CCS(=O)(=O)C1 (configuration not stated) | 91.8 | / | / | 100.2 | /
SMILES | HCT116 bCat-KO | H69AR growth 86K | Lung fibro prol | HCT116 PTEN-null | HUVEC prolif 384
Cc1ccc(C)c(NC(=S)NC(NC(=O)OCc2ccccc2)C(Cl)(Cl)Cl)c1 (configuration not stated) | 84.2 | / | / | 92.4 | /
Cc1ccc(Nc2cc(C)nn2-c2nc(C)cc(=O)[nH]2)cc1 | 2.0* | 1.4* | 4.5* | 1.5* | 29.8*
CCCCNc1ncnc2c1cnn2-c1ccc(C)cc1C | 88.4 | 37.4* | 91.6 | 97.9 | 96.7
CCOC(=O)c1ccccc1NC(=O)CN(c1ccccc1)S(=O)(=O)N(C)C | 64.6 | 38.1* | 97.8 | 70.1 | 81.1
O=C(N/N=C/c1cccc(Oc2ccccc2)c1)c1ccccc1Br | 51.9 | / | / | 54.8 | /
CCc1cccc(CC)c1NC(=O)COC(=O)CCc1cc(OC)c(OC)c(OC)c1 | 88.1 | / | / | 96.1 | /
COc1ccc(CN2C(=O)C(O)(CC(=O)c3ccc4c(c3)OCO4)c3ccccc32)cc1OC (configuration not stated) | 49.1 | 27.8* | 105.3 | 28.2 | 104.7
O=[N+]([O-])c1ccc(Oc2cccc(Br)c2)c2ccncc12 | 12.5 | 18.4* | 84.1 | 8.8 | 76.6
O=c1[nH]c2ccccc2c2nc3ccccn3c12 | 72.0 | 35.2* | 90.4 | 72.1 | 88.6
CN(C)S(=O)(=O)c1cc(NC(=O)COC(=O)CCSc2ccc(Cl)cc2)ccc1Cl | 90.3 | / | / | 90.4 | /
COc1ccc2nc(SCC(=O)Nc3ccc(S(=O)(=O)N4CCCC4)cc3)c(C#N)cc2c1 | 72.6 | 6.0* | 100.1 | 77.5 | 90.6
O=C(COn1nnc2ccc(C(F)(F)F)cc21)Nc1c(Cl)cccc1Cl | 75.7 | / | / | 84.0 | /
Cc1ccc(Cn2ccc(=O)c(OCc3c(Cl)cccc3Cl)c2C)cc1 | 19.1 | 25.0* | 85.5 | 39.8 | 72.5
CCOC(=O)c1sc(NC(=O)c2ccc(S(=O)(=O)N3CCCCC3)cc2)nc1-c1ccccc1 | 53.4 | / | / | 46.0 | /
Cc1c(CCC(=O)O)c(=O)oc2cc3occ(-c4ccc(F)cc4)c3cc12 | 95.6 | 102.4 | 90.7 | 90.5 | 104.4
Cc1ccc(NC(=O)C2(NC(=O)c3ccccn3)CCCCC2)cc1Br | 78.2 | / | / | 67.5 | /
Oc1c(CN2CCCCC2)cc(Br)c2cccnc12 | 1.7* | / | / | 1.4* | /
Cc1ccc(Nc2c(N)c(=O)oc3ccccc23)cc1 | 34.3 | 12.8* | 71.7 | 24.6 | 66.6
CCN(Cc1ccccc1)S(=O)(=O)c1ccc(C(=O)Nc2nnc(C3CC3)o2)cc1 | 17.7 | 31.9* | 69.6 | 13.9 | 68.6
CNc1ccc(/C=C/C(=O)c2cccc3ccccc23)cc1[N+](=O)[O-] | 5.3* | / | / | 4.6 | /
O=C(NC1CCCCCC1)C1CCN(S(=O)(=O)c2ccc(F)cc2)CC1 | 78.0 | 31.9* | 91.5 | 83.1 | 105.5
CCOc1cc2nc(-c3ccc(OC)c(OC)c3)nc(N3CC(C)OC(C)C3)c2cc1OC (configuration not stated) | 91.3 | / | / | 87.7 | /
Cc1cc(C)n(-c2nc3ccccc3nc2N2CCC(C)CC2)n1 | 68.4 | 89.6 | 93.7 | 71.8 | 120.4
O=C1[C@H]2[C@H]3[C@H](O)[C@H](O)C/C(=N\OC[C@@H](O)COCc4ccco4)[C@@H]3CC[C@H]2C(=O)N1c1ccc(F)cc1F | 0.3* | / | / | 79.2 | /
COc1ccc(-c2nc(N3CCCC3)nc3nn4c(C)cc(C)nc4c23)cc1 | / | 86.6 | 117.5 | / | 94.2
COc1ccc(/C=C/C(=O)OCC(=O)Nc2ccc(Cl)c(S(=O)(=O)N(C)C)c2)cc1OC | 94.0 | / | / | 89.2 | /
Cn1c(=O)c(C(=O)Nc2ccccn2)c(O)c2ccccc21 | 14.7 | 19.2* | 54.7 | 12.4 | 103.4
CCOC(=O)c1cnc(-n2nc(C)cc2C)nc1NCCO | 91.5 | 84.1 | 97.2 | 112.5 | 109.0
CC1(C)CC(=O)C(N=Nc2cc(Cl)c(Cl)c(Cl)c2)=C(O)C1 | 97.5 | / | / | 92.6 | /
CCOc1cc2[nH]c(=S)n(CCN3CCC(C)CC3)c(=O)c2cc1OCC | 60.2 | 58.4 | 101.1 | 64.3 | 96.1

Screening data: PubChem, SRMLSC
